From ChEMBL document CHEMBL3785060, “Nitric Oxide Inhibitory Activity and Absolute Configurations of Arylalkenyl α,β-Unsaturated δ/γ-Lactones from Cryptocarya concinna” (J Nat Prod, 2016)

What was measured:
[1] = system: RAW264.7; test: Antiinflammatory activity in mouse RAW264.7 cells assessed as inhibition of LPS-induced nitric oxide production after 18 hrs by Griess assay; format: functional, cell-based; settings: RAW264.7, 18 h
Method in brief: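 LPS-stimulated RAW 264.7 macrophages. Cell viability was first checked by MTT at concentrations up to 100 μM, so that NO inhibition could be separated from cytotoxicity. N-monomethyl-L-arginine served as positive control. Each experiment was run in triplicate. IC50 is given as mean ± SD of three independent experiments.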

[2] = Cytotoxicity against mouse RAW264.7 cells assessed as cell survival up to 100 uM by MTT assay; format: cell-based; settings: read-out: Survival
Method in brief: (§1)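 RAW 264.7 macrophages were screened by MTT before the LPS-induced NO assay to rule out cytotoxicity. Concentrations went up to 100 μM, including 50 μM, and the read-out was percent cell survival. All experiments were run in triplicate.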

[3] = Cytotoxicity against mouse RAW264.7 cells assessed as cell survival at 50 uM by MTT assay; format: cell-based; settings: read-out: Survival; method in brief: as §1

Row | SMILES | IC50 [1] | viability [2] | viability at 50 µM [3]
1 | O=C1C=C[C@H](O)[C@H](C[C@H](O)C[C@@H](O)C[C@H](O)/C=C/c2ccccc2)O1 | 13.8 µM | > 90% | 
2 | CC(=O)O[C@H](C[C@@H](O)C[C@H]1CC=CC(=O)O1)C[C@H](O)/C=C/c1ccccc1 | > 50 µM |  | 
3 | CC(=O)O[C@H](C[C@@H](O)C[C@H](O)/C=C/c1ccccc1)C[C@H]1CC=CC(=O)O1 | > 50 µM | > 90% | 
4 | O=C1C=CC[C@H](C[C@@H]2C[C@H](O)C[C@H](/C=C/c3ccccc3)O2)O1 | 4.2 µM | > 90% | 
5 | CC(=O)O[C@@H](C/C=C1/C=CC(=O)O1)C[C@@H](O)C[C@H](O)/C=C/c1ccccc1 | 3.4 µM | > 90% | 
6 | CNC(=N)NCCC[C@H](N)C(=O)O [TILARGININE] | 45 µM |  | 
7 | CC(=O)O[C@H](C[C@@H](O)C/C=C1/C=CC(=O)O1)C[C@H](O)/C=C/c1ccccc1 | 7.5 µM | > 90% | 
8 | O=C1C=CC[C@H](C[C@H](O)C[C@@H](O)C[C@H](O)/C=C/c2ccccc2)O1 | 3.2 µM | > 90% | 
9 | CC(=O)O[C@H](C[C@@H](O)C[C@@H]1OC(=O)C=C[C@@H]1O)C[C@H](O)/C=C/c1ccccc1 |  |  | < 15%
10 | CC(=O)O[C@H](C[C@@H](O)C[C@H](O)/C=C/c1ccccc1)C[C@@H]1OC(=O)C=C[C@@H]1O | 27.6 µM | > 90% | 
11 | CC(=O)O[C@H](C[C@H](C[C@H](O)/C=C/c1ccccc1)OC(C)=O)C[C@H]1CC=CC(=O)O1 | > 50 µM |  | 
